# Published values gathered from unrelated publications.
# Compare with care: the assays were run in different laboratories.
# Target: Serine/threonine-protein kinase Nek6 (NEK6, Homo sapiens, UniProt Q9HC98)
SMILES,read-out,action,method,tested at,endpoint,result
Cn1cc(-c2cc(F)cc(N3CCn4c(cc5c4CCCC5)C3=O)c2CO)cc(Nc2ccc(N3CCN(C4COC4)CC3)cn2)c1=O,enzyme activity,inhibitor,,0.1 µM,inhibition,6%
Cc1nn(C)cc1-c1nc2c(N3CCN(Cc4ccc(Cl)cc4)CC3)c(Cl)cnc2[nH]1,binding,,competition with immobilised ligand,1 µM,remaining binding,100%
Cn1cc(-c2cccc(N3CCc4c(sc5c4CC(C)(C)C5)C3=O)c2CO)cc(Nc2ccncn2)c1=O,enzyme activity,inhibitor,,1 µM,inhibition,4%
O=c1[nH]c2ccccc2n1C1CCN(Cc2ccc(-c3[nH]c4cc5ncnc5cc4nc3-c3ccccc3)cc2)CC1,cell-free assay,,,0.5 µM,remaining signal,98.2%
Cn1cncc1[C@](O)(COc1ccc(C#N)cc1-c1ccc(OC(F)(F)F)cc1)c1ccc(C#N)cc1,cell-free assay,,competition with immobilised ligand,1 µM,remaining binding,95%
Nc1ncc(-c2nc(N3CCOCC3)nc(N3CCOCC3)n2)c(C(F)F)n1,binding,,competition with immobilised ligand,10 µM,remaining binding,100%
COc1ncccc1-c1cnn2ccc(N3CCN(C(=O)OC(C)C)CC3)nc12,binding,,competition with immobilised ligand,1 µM,remaining binding,68%
COc1cc(Nc2ncc(F)c(Nc3ccc4c(n3)NC(=O)C(C)(C)O4)n2)cc(OC)c1OC,binding,,competition with immobilised ligand,10 µM,inhibition,100%
N#CC1(c2ccccn2)CCN(Cc2cc(C(=O)O)c(=O)n3ccccc23)CC1,cell-free assay,,competition with immobilised ligand,1 µM,remaining binding,100%
O=C1Nc2ccc3ncsc3c2/C1=C/c1cnc[nH]1,enzyme activity,inhibitor,,0.5 µM,remaining activity,93.2%
